Measurements from ChEMBL document CHEMBL1255392, “Pharmacokinetics of acyclovir and its metabolites in cerebrospinal fluid and systemic circulation after administration of high-dose valacyclovir in subjects with normal and impaired renal function” (Antimicrob Agents Chemother, 2010).

How the values were obtained:
[1] = Drug level in human plasma with chronic kidney disease at 1500 mg, po every 12 hrs measured after fifth dose by radioimmunoassay; assay type: ADME, organism-based; conditions: read-out: Drug uptake
How it was run: (§1)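 Three chronic kidney disease subjects (CrCl ∼15 to 30 ml/min) took valacyclovir 1,500 mg orally every 12 h for 5 doses, fasting from 8 h before to 2 h after the fifth dose. Plasma was drawn at 0, 0.5, 1, 1.5, 2, 3, 4, 6, 8 and 12 h. Acyclovir was measured by scintillation proximity radioimmunoassay.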

[2] = AUC (0 to 12 hrs) in human systemic circulation with chronic kidney disease at 1500 mg, po every 12 hrs measured after fifth dose by radioimmunoassay; assay type: ADME, organism-based; design: dose 1500 mg, time < 12 hr, route oral; conditions: plasma; how it was run: as §1
[3] = Tmax in human systemic circulation with normal renal function at 2000 mg, po every 6 hrs measured after fifth dose by radioimmunoassay; assay type: ADME, organism-based; conditions: plasma
How it was run: (§2)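 Six subjects with normal renal function took valacyclovir 2,000 mg orally every 6 h for 5 doses, fasting from 8 h before to 2 h after the fifth dose. Plasma was drawn at 0, 0.5, 1, 1.5, 2, 3, 4, 6 and 8 h. Acyclovir was measured by scintillation proximity radioimmunoassay (LLQ 14.1 ng/ml). Noncompartmental analysis gave AUC over 0–6 h, Cmax and tmax, with Cavg = AUCτ/τ.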

[4] = Cmax in human CSF with chronic kidney disease at 1500 mg, po every 12 hrs measured after fifth dose by radioimmunoassay; assay type: ADME, organism-based, Cerebrospinal fluid; design: dose 1500 mg, route oral
How it was run: (§3)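 CKD subjects (n=3) received an oral dose every 12 h for 5 doses. CSF was drawn through an indwelling lumbar catheter predose and at 0.5, 1, 1.5, 2, 3, 4, 6, 8 and 12 h after the fifth dose. Acyclovir was quantified by automated scintillation proximity radioimmunoassay with a monoclonal antibody; the standard curve was 1.4–90 ng/ml and LLQ 14.1 ng/ml. Noncompartmental parameters were calculated over 0–12 h.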

[5] = Cmax in human CSF with normal renal function at 2000 mg, po every 6 hrs measured after fifth dose by radioimmunoassay; assay type: ADME, organism-based, Cerebrospinal fluid; design: dose 2000 mg, route oral
How it was run: (§4)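 Normal-renal-function subjects (n=6) took an oral dose every 6 h for 5 doses. Serial lumbar-catheter CSF was collected on ice predose through 8 h after the last dose. Acyclovir was assayed by scintillation proximity radioimmunoassay validated for CSF (range 1.4–90 ng/ml; 1:10 dilution; LLQ 14.1 ng/ml). Cmax, tmax and AUCτ over 0–6 h were computed noncompartmentally.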

[6] = Tmax in human CSF with normal renal function at 2000 mg, po every 6 hrs measured after fifth dose by radioimmunoassay; assay type: ADME, organism-based, Cerebrospinal fluid; how it was run: as §4
[7] = Tmax in human systemic circulation with chronic kidney disease at 1500 mg, po every 12 hrs measured after fifth dose by radioimmunoassay; assay type: ADME, organism-based; conditions: plasma; how it was run: as §1
[8] = Drug level in human CSF with chronic kidney disease at 1500 mg, po every 12 hrs measured after fifth dose by radioimmunoassay; assay type: ADME, organism-based; conditions: read-out: Drug uptake; how it was run: as §3
[9] = Tmax in human CSF with chronic kidney disease at 1500 mg, po every 12 hrs measured after fifth dose by radioimmunoassay; assay type: ADME, organism-based, Cerebrospinal fluid; how it was run: as §3
[10] = AUC (0 to 6 hrs) in human CSF with normal renal function at 2000 mg, po every 6 hrs measured after fifth dose by radioimmunoassay; assay type: ADME, organism-based; design: time < 6 hr, dose 2000 mg, route oral; how it was run: as §4
[11] = AUC (0 to 12 hrs) in human CSF with chronic kidney disease at 1500 mg, po every 12 hrs measured after fifth dose by radioimmunoassay; assay type: ADME, organism-based; design: time < 12 hr, dose 1500 mg, route oral; how it was run: as §3
[12] = Drug level in human plasma with normal renal function at 2000 mg, po every 6 hrs measured after fifth dose by radioimmunoassay; assay type: ADME, organism-based; conditions: read-out: Drug uptake; how it was run: as §2
[13] = Drug level in human CSF with normal renal function at 2000 mg, po every 6 hrs measured after fifth dose by radioimmunoassay; assay type: ADME, organism-based; conditions: read-out: Drug uptake; how it was run: as §4
[14] = Cmax in human systemic circulation with normal renal function at 2000 mg, po every 6 hrs measured after fifth dose by radioimmunoassay; assay type: ADME, organism-based; design: dose 2000 mg, route oral; conditions: plasma; how it was run: as §2
[15] = Cmax in human systemic circulation with chronic kidney disease at 1500 mg, po every 12 hrs measured after fifth dose by radioimmunoassay; assay type: ADME, organism-based; design: dose 1500 mg, route oral; conditions: plasma; how it was run: as §1
[16] = AUC (0 to 6 hrs) in human systemic circulation with normal renal function at 2000 mg, po every 6 hrs measured after fifth dose by radioimmunoassay; assay type: ADME, organism-based; design: time < 6 hr, dose 2000 mg, route oral; conditions: plasma; how it was run: as §2

Nc1nc2c(ncn2COCCO)c(=O)[nH]1 [ACYCLOVIR]
concentration at 12 h [1]: 48 µM
AUC at 12 h [2]: 577 µM·h
Tmax [3]: 2.1 h
Cmax [4]: 16 µM
Cmax [5]: 7.8 µM
Tmax [6]: 2.3 h
Tmax [7]: 2 h
concentration at 12 h [8]: 13.3 µM
Tmax [9]: 5.3 h
AUC at 6 h [10]: 37 µM·h
AUC at 12 h [11]: 159 µM·h
concentration at 6 h [12]: 23 µM
concentration at 6 h [13]: 6.25 µM
Cmax [14]: 42 µM
Cmax [15]: 82 µM
AUC at 6 h [16]: 137 µM·h
